What was measured:
[1] = test system: Mus musculus; assay: Inhibition of xylene-induced ear edema in Kunming mouse at 20 mg/kg, po after 2 hrs relative to control; format: functional
How it was run: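 Male Kunming mice (groups of 12; n = 11 per table footnote) were dosed orally as a suspension in 0.5% CMC, with CMC vehicle and positive control groups. After 30 min, 0.03 ml xylene went on both surfaces of the right ear, with the left ear as control. Mice were killed 2 h later. 7 mm ear punches were weighed, and edema was taken as right minus left weight. Groups were compared by one-way ANOVA, p < 0.05.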

[2] = test system: Mus musculus; assay: Toxicity in mouse assessed as tail bleeding time at 200 mg/kg, po after 60 mins; format: organism-based; parameters: dose 200 mg/kg, route oral; conditions: in vivo, 1 h
How it was run: (§1)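 Male mice (18–22 g) were dosed orally, and bleeding time was recorded before dosing and at each post-dose time. Each mouse was held in a tube with its tail protruding, and a 2 mm tail cut was made. Blood was wiped away with tissue every 30 s until bleeding ceased, and the time was recorded. The comparison group received NS.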

[3] = test system: Mus musculus; assay: Toxicity in mouse assessed as tail bleeding time at 200 mg/kg, po after 30 mins; format: organism-based; parameters: dose 200 mg/kg, route oral; conditions: in vivo, 0.5 h; how it was run: as §1
[4] = test system: Mus musculus; assay: Toxicity in mouse assessed as tail bleeding time at 200 mg/kg, po after 90 mins; format: organism-based; parameters: dose 200 mg/kg, route oral; conditions: in vivo, 1.5 h; how it was run: as §1
[5] = test system: Mus musculus; assay: Toxicity in mouse assessed as tail bleeding time at 200 mg/kg, po after 45 mins; format: organism-based; parameters: dose 200 mg/kg, route oral; conditions: in vivo, 0.75 h; how it was run: as §1

SMILES	inhibition in vivo at 20 mg/kg [1] [%]	Activity [2] [s]	Activity [3] [s]	Activity [4] [s]	Activity [5] [s]
Cc1ccc([C@H]2OC[C@H](NC(=O)Cc3ccccc3)CO2)cc1	35.6	118.4	117.2	119.2	118.6
O=C(N[C@H]1CO[C@H](c2ccc(Cl)cc2)OC1)c1ccccc1	47.4	118.7	119	119.6	118.9
Cc1ccc([C@H]2OC[C@@H](NC(=O)Cc3ccccc3)CO2)cc1	36.5	118.4	117.2	119.2	118.6
O=C(Cc1ccccc1)N[C@H]1CCO[C@@H](c2ccc([N+](=O)[O-])cc2)OC1	19.6				
O=C(N[C@H]1CCO[C@@H](c2ccc(Cl)cc2)OC1)c1ccccc1	28.2				
O=C(N[C@H]1CO[C@H](c2cccc([N+](=O)[O-])c2)OC1)c1ccccc1	45.2	118.4	118.8	118.7	118
C[C@@H]1O[C@@H](c2ccc([N+](=O)[O-])cc2)OC[C@H]1NC(=O)Cc1ccccc1	55.8	117.9	117.8	117.2	118.5
O=C(N[C@H]1CCO[C@H](c2ccc([N+](=O)[O-])cc2)OC1)c1ccccc1	19.2				
C[C@@H]1O[C@@H](c2ccccc2)OC[C@H]1NC(=O)Cc1ccccc1	40	118.6	118.5	117.9	119
O=C(N[C@H]1CCO[C@@H](c2cccc([N+](=O)[O-])c2)OC1)c1ccccc1	21.8				
C[C@@H]1O[C@H](c2cccc([N+](=O)[O-])c2)OC[C@H]1NC(=O)c1ccccc1		119.5	118.9	118.2	118.2
O=C(Cc1ccccc1)N[C@H]1CCCO[C@H](c2ccc(Cl)cc2)OC1	23.1				
C[C@@H]1O[C@H](c2ccc([N+](=O)[O-])cc2)OC[C@H]1NC(=O)Cc1ccccc1	55.1	117.9	117.8	117.2	118.5
O=C(N[C@H]1CCO[C@H](c2ccc(Cl)cc2)OC1)c1ccccc1	29.5				
O=C(Cc1ccccc1)N[C@H]1CCO[C@@H](c2ccc(Cl)cc2)OC1	24.4				
O=C(Cc1ccccc1)N[C@H]1CO[C@@H](c2ccc(Cl)cc2)OC1	43.6	119.5	117.9	118.4	119.2
O=C(Cc1ccccc1)N[C@H]1CCCO[C@H](c2cccc([N+](=O)[O-])c2)OC1	19.2				
O=C(Cc1ccccc1)N[C@H]1CO[C@@H](c2cccc([N+](=O)[O-])c2)OC1	41.3	119.2	117.7	118.6	118.5
O=C(Cc1ccccc1)N[C@H]1CO[C@@H](c2ccc([N+](=O)[O-])cc2)OC1	43.3	117.6	120.7	117.7	120.2
O=C(N[C@H]1CO[C@@H](c2cccc([N+](=O)[O-])c2)OC1)c1ccccc1	42.9	119.1	119.3	120.2	118.2
Cc1ccc([C@@H]2OC[C@@H](NC(=O)Cc3ccccc3)[C@@H](C)O2)cc1	42.3	119	117.9	118.5	118.6
O=C(Cc1ccccc1)N[C@H]1CCO[C@H](c2ccc([N+](=O)[O-])cc2)OC1	18.9				

SMILES	inhibition in vivo at 20 mg/kg [1] [%]	Activity [2] [s]	Activity [3] [s]	Activity [4] [s]	Activity [5] [s]
O=C(Cc1ccccc1)N[C@H]1CO[C@@H](/C=C/c2ccccc2)OC1	27.2				
C[C@@H]1O[C@H](c2ccc(Cl)cc2)OC[C@H]1NC(=O)Cc1ccccc1	46.1	118.6	118.4	119	119.6
O=C(Cc1ccccc1)N[C@H]1CCCO[C@@H](c2ccc([N+](=O)[O-])cc2)OC1	20.8				
O=C(Cc1ccccc1)N[C@H]1CCCO[C@@H](c2ccc(Cl)cc2)OC1	23.7				
O=C(Cc1ccccc1)N[C@H]1CCCO[C@@H](c2cccc([N+](=O)[O-])c2)OC1	19.9				
O=C(Cc1ccccc1)N[C@H]1CO[C@H](c2ccc([N+](=O)[O-])cc2)OC1	44.6	117.6	120.7	117.7	120.2
Cc1ccc([C@H]2OC[C@@H](NC(=O)c3ccccc3)[C@H](C)O2)cc1	46.1	119.8	120.9	118.7	121
C[C@@H]1O[C@H](/C=C/c2ccccc2)OC[C@H]1NC(=O)Cc1ccccc1	33.3				
O=C(N[C@H]1CCO[C@@H](c2ccc([N+](=O)[O-])cc2)OC1)c1ccccc1	20.2				
Cc1ccc([C@H]2OC[C@@H](NC(=O)Cc3ccccc3)[C@H](C)O2)cc1	41	119	117.9	118.5	118.6
O=C(Cc1ccccc1)N[C@H]1CCCO[C@H](c2ccc([N+](=O)[O-])cc2)OC1	19.9				
O=C(Cc1ccccc1)N[C@H]1CO[C@H](/C=C/c2ccccc2)OC1	29.5				
O=C(N[C@H]1CO[C@@H](c2ccc(Cl)cc2)OC1)c1ccccc1	28.5	120.9	118	119.4	118.9
C[C@@H]1O[C@H](c2ccccc2)OC[C@H]1NC(=O)c1ccccc1	43.9	118.6	118.7	118.9	118.9
C[C@@H]1O[C@H](c2ccc(Cl)cc2)OC[C@H]1NC(=O)c1ccccc1	47.1	118.7	119.6	118.6	118.6
O=C(N[C@H]1CCO[C@H](c2cccc([N+](=O)[O-])c2)OC1)c1ccccc1	20.8				
O=C(Cc1ccccc1)N[C@H]1CCO[C@@H](c2cccc([N+](=O)[O-])c2)OC1	21.2				
C[C@@H]1O[C@@H](c2ccccc2)OC[C@H]1NC(=O)c1ccccc1	43.9				
O=C(Cc1ccccc1)N[C@H]1CCO[C@H](c2ccc(Cl)cc2)OC1	23.7				
O=C(Cc1ccccc1)N[C@H]1CCO[C@H](c2cccc([N+](=O)[O-])c2)OC1	20.1				
C[C@@H]1O[C@@H](/C=C/c2ccccc2)OC[C@H]1NC(=O)Cc1ccccc1	32.1				

Source: ChEMBL document CHEMBL1149585, “Toward the development of chemoprevention agents. Part 1: Design, synthesis, and anti-inflammatory activities of a new class of 2,5-disubstituted-dioxacycloalkanes” (Bioorg Med Chem, 2007)
